Screening results deposited in PubChem by Johns Hopkins Ion Channel Center.
Sampled rows, rich in hits. Any-hit rate of the full collection: about 2.3%.
TRPC6 activator = activates the mouse TRPC6 cation channel; Q61143; HEK293-TRPC6 membrane potential dye fluorescence; hits give high values; B-score at 10 µM; 310,000 tested, 0.13% active;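 active means B-score of the integrated fluorescence ratio above library mean plus 3 SD, and starting fluorescence ratio within library mean plus 5 SD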;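 further: higher score means more depolarization so channel activation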
Target sequence (Q61143 whole entry, looked up): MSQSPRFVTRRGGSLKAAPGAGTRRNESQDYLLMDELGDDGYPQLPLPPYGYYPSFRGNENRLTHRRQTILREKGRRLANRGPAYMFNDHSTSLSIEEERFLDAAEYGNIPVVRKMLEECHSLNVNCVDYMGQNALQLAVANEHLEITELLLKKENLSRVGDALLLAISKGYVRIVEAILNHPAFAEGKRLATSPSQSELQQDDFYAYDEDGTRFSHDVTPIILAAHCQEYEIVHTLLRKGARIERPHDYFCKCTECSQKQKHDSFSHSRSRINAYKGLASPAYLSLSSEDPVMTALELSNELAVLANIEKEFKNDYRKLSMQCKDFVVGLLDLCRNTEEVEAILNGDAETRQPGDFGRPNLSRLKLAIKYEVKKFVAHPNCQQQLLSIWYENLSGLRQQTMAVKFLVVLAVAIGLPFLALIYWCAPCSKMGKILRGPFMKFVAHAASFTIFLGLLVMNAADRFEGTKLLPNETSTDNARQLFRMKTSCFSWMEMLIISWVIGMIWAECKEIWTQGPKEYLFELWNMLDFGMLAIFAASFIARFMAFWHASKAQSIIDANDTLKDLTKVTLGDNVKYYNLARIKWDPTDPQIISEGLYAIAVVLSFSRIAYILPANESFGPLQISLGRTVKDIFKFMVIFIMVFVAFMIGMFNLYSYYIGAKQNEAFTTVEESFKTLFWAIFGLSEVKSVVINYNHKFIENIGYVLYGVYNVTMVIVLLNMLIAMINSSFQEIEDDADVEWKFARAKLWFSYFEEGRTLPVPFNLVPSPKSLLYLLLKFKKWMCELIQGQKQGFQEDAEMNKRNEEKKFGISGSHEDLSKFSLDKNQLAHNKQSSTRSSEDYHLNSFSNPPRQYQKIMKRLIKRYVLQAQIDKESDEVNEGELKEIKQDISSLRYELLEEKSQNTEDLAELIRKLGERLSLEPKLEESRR
TRPC4 agonist = opens the mouse TRPC4 cation channel; Q9QUQ5; HEK293 TRPC4beta/mu-opioid, Fluo4 calcium fluorescence; hits give high values; B-score at 10 µM; 310,000 tested, 0.49% active;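 active means B-score above 5 SD of library B-scores, and initial fluorescence ratio not above library mean plus 5 SD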;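 further: positive B-score marks a calcium rise read as TRPC4 activation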
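Material: TRPC4beta and mu-opioid receptor HEK293 stable cells | Incubation: 45 min room-temperature Fluo4 loading, 110 s read | Detection: Kinetic Fluo4 calcium fluorescence | Measure: Integrated baseline-normalised fluorescence ratio, converted to per-well B score | Benchmarks: Low control buffer alone, high control maximal DAMGO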
TRPC4 block = blocks the mouse TRPC4 cation channel; Q9QUQ5; HEK293 TRPC4beta/mu-opioid, DAMGO-evoked Fluo4 calcium flux; hits give low values; B-score at 10 µM; 300,000 tested, 0.39% active; AID 2247;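 active means B-score over 3 SD under the library average, no early fluorescence shift, positive overall ratio signal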
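Material: HEK293 cells with stable TRPC4beta plus mu-opioid receptor expression / Probe or stimulus: DAMGO in two steps, submaximal then maximal / Compound: single concentration per test compound / Technique: kinetic Fluo4 fluorescence imaging of calcium influx / Read-out: per-well B score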
TRPC4 PAM = TRPC4 (mouse) allosteric potentiation; Q9QUQ5; HEK293 TRPC4beta/mu-opioid, DAMGO EC20, Fluo-4 Ca2+ flux; hits give high values; B-score at 10 µM; 310,000 tested, 0.42% active;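 active means B-score of calcium response area above 5 SD of library B-scores, with initial fluorescence ratio within 5 SD of library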
TRPC6 inhibitor = blocks the mouse TRPC6 cation channel; Q61143; HEK293-TRPC6, membrane potential dye, ACh-evoked depolarization; hits give low values; 310,000 tested, 1.1% active; AID 2553; B-score at 10 µM;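 active means B-score under library mean minus 3 SD, initial fluorescence not abnormally high, positive integrated signal ratio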;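 further: B-score derived from integrated fluorescence ratio over the kinetic read; more negative B-score means stronger inhibition of depolarization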
TRPC4 spec 2 = mouse TRPC4 off-target activity of TRPC6 inhibitors, second screen | shares compounds with TRPC6 inhibitor | HEK293 TRPC4/MOR, membrane potential dye fluorescence; channel activated by saturating DAMGO dose | inhibition, % at 10 µM | 920 tested, 42% active | AID 2776;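 active means compounds whose fluorescence signal differed from control wells by over 3 SD, either direction, in both duplicate plates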
TRPC4 spec = selectivity of TRPC6 inhibitors: effect on mouse TRPC4; HEK293 TRPC4/mu-opioid, membrane potential fluorescence; 920 tested, 61% active; shares compounds with TRPC6 inhibitor; activity change, negative = inhibition, % at 10 µM;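 active means rise or fall in signal beyond 3 SD of buffer-only wells in both replicate plates, either sign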;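 further: integrated kinetic ratio of fluorescence range over baseline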
HEK293 MPD ctr 2-1 = parental HEK293 nonspecific activity of TRPC6 inhibitors, second screen; 920 tested, 31% active; signal change vs control, % at 10 µM; shares compounds with TRPC6 inhibitor; parental HEK293 membrane potential dye fluorescence; maximal acetylcholine challenge after compound addition;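 active means membrane potential signal moving either way by over 3 SD of the maximum-effect control, in both duplicate plates, meaning non-specific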
HEK293 MPD ctr-1 = checks TRPC6 inhibitor effects in parental HEK293 cells | 920 tested, 60% active | shares compounds with TRPC6 inhibitor | membrane potential signal change, % at 10 µM | parental HEK293 membrane potential dye fluorescence;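 active means membrane potential signal shifting up or down by more than 3 SD of buffer-only wells, on both duplicate plates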
HEK293 MPD ctr-2 = parental HEK293 nonspecific activity of TRPC6 modulators; 2,400 tested, 51% active; membrane potential signal change, % at 10 µM; shares compounds with TRPC6 inhibitor; AID 488924; membrane potential dye fluorescence;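 active means membrane potential signal moves up or down beyond 5 SD from buffer-only wells, on both duplicate plates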
HEK293 MPD ctr 2-2 = second check of TRPC6 modulator effects in parental HEK293 cells. 2,400 tested, 14% active. membrane potential dye fluorescence; after compound, maximal acetylcholine stimulation. shares compounds with TRPC6 inhibitor. inhibition, % at 10 µM;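 active means membrane potential signal drops by more than 5 SD from the mean control signal, in both duplicate plates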
TRPC4/MOR mod = selectivity of TRPC6 modulators against mouse TRPC4. shares compounds with TRPC6 inhibitor. HEK293 TRPC4/mu-opioid, membrane potential fluorescence. percent change from control (negative = decrease, positive = increase), % at 10 µM. 2,400 tested, 69% active. AID 488927;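 active means membrane potential signal moved up or down beyond 5 SD of buffer control wells, in both duplicate plates, actives on both sides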
TRPC4/MOR inh 2 = second check of whether TRPC6 modulators also affect mouse TRPC4. inhibition, % at 10 µM. HEK293 TRPC4/mu-opioid, membrane potential dye fluorescence; stimulated with maximal-effect DAMGO. shares compounds with TRPC6 inhibitor. 2,400 tested, 55% active;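 active means drop in membrane potential signal beyond 5 SD of the control wells in both duplicate plates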;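 further: TRPC4 counter screen for TRPC6 hits run under conditions tuned for TRPC6 not TRPC4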
TRPC6 block conf = confirmation of mouse TRPC6 inhibitors | shares compounds with TRPC6 inhibitor | HEK293-TRPC6, membrane potential dye, ACh-evoked depolarization | inhibition, % at 10 µM | 3,300 tested, 43% active;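 active means fluorescence ratio falls more than 5 SD below the full-stimulation control mean, in both duplicate runs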;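 further: integrated fluorescence ratio of peak minus minimum over baseline after agonist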
TRPC6 act confirm = mouse TRPC6 activator confirmation | 2,800 tested, 11% active | activation, % at 10 µM | shares compounds with TRPC6 inhibitor | AID 488961 | HEK293-TRPC6 membrane potential dye fluorescence, FDSS;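 active means ratio signal rise beyond 5 SD above unstimulated control wells' mean, seen in both duplicate runs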
Each line names hits and unclear results; the compound was inactive in the other large screens (follow-up assays come after a bar, where shown).

CCCCNCCCOc1ccc(C)cc1Br	none
CC(C)Oc1cccc(C2NC(=O)c3ccccc3O2)c1 (stereo unspecified)	none
CCC(Sc1nc(C)cc(C)n1)C(=O)Nc1nccs1 (stereo unspecified)	none
Cc1ccc(C(=O)N/C(=C\c2cn(C)c3ccccc23)C(=O)OCCN(C)C)cc1	TRPC6 inhibitor -7.5 | TRPC4 spec 2 57% | TRPC4 spec -15% | HEK293 MPD ctr 2-1 inactive | HEK293 MPD ctr-1 -280% | TRPC6 block conf inactive | TRPC6 act confirm inactive
Cc1oc(-c2ccccc2F)nc1CN1CCC(C(=O)NC2CCCc3ccccc32)CC1 (stereo unspecified)	TRPC6 inhibitor -8.8 | TRPC4 spec 2 34% | TRPC4 spec 29% | HEK293 MPD ctr 2-1 293% | HEK293 MPD ctr-1 9.1% | TRPC6 block conf inactive | TRPC6 act confirm inactive
Cc1cc(C(=O)CN2C(=O)NC(CC(C)C)C2=O)c(C)n1-c1ccccc1F (stereo unspecified)	none
c1ccc2c(c1)nc(N1CCCCCC1)c1ccccc12	none
COc1cccc(CN2C(=O)C(C)N(C(=O)c3c(F)cccc3F)c3ccccc32)c1 (stereo unspecified)	none
COC(=O)N/N=C(\C)c1ccc(-n2ccnc2)cc1	none
O=C(NCCCn1ccnc1)C1c2ccccc2Oc2ccccc21	TRPC6 inhibitor -6 | HEK293 MPD ctr-2 inactive | HEK293 MPD ctr 2-2 inactive | TRPC4/MOR mod 32% | TRPC4/MOR inh 2 inactive | TRPC6 block conf inactive | TRPC6 act confirm inactive
c1ccc(Nc2nc(N3CCCCC3)nc(N3CCNCC3)n2)cc1	TRPC4 PAM 30, TRPC6 inhibitor -5.6 | HEK293 MPD ctr-2 inactive | HEK293 MPD ctr 2-2 inactive | TRPC4/MOR mod 14% | TRPC4/MOR inh 2 58% | TRPC6 block conf 55%
COc1cc(CNC(=O)c2cc3ccccc3oc2=O)cc(OC)c1OC	none
Cc1ccc(S(=O)(=O)N2CCN(C(=O)c3cccs3)CC2)cc1C	TRPC6 activator 18 | HEK293 MPD ctr-2 inactive | HEK293 MPD ctr 2-2 inactive | TRPC4/MOR mod 16% | TRPC4/MOR inh 2 inactive | TRPC6 act confirm 148%
CN(C)c1nc(N)c(C(=O)N=C(N)N)nc1Cl	TRPC6 inhibitor -7.3 | TRPC4 spec 2 inactive | TRPC4 spec -24% | HEK293 MPD ctr 2-1 inactive | HEK293 MPD ctr-1 -364% | TRPC6 block conf inactive | TRPC6 act confirm inactive
Cc1cccc(C)c1NC(=O)CNC(=O)c1cccnc1	none
CCCCCN1C=CC=C/C1=C\C=C(C#N)C#N	TRPC6 activator 14.9, TRPC6 inhibitor -5.34 | HEK293 MPD ctr-2 712.5% | HEK293 MPD ctr 2-2 inactive | TRPC4/MOR mod inactive | TRPC4/MOR inh 2 inactive | TRPC6 block conf inactive | TRPC6 act confirm 100.0%
Nc1nc(SCC(=O)N2CCCc3ccccc32)[nH]c(=O)c1-c1ccccc1	TRPC6 inhibitor -6.49 | HEK293 MPD ctr-2 180.5% | HEK293 MPD ctr 2-2 inactive | TRPC4/MOR mod 34.5% | TRPC4/MOR inh 2 inactive | TRPC6 block conf inactive
COc1ccc(S(=O)(=O)Nc2ccccc2-c2nnn(CC(=O)Nc3ccccc3OC)n2)cc1	TRPC6 inhibitor -5.28 | HEK293 MPD ctr-2 inactive | HEK293 MPD ctr 2-2 inactive | TRPC4/MOR mod inactive | TRPC4/MOR inh 2 inactive | TRPC6 block conf inactive | TRPC6 act confirm inactive
COc1ccc(OCC(O)CNCc2ccco2)cc1 (stereo unspecified)	none
Cc1ccc(S(=O)(=O)/N=C2\C=C(Nc3cccc(C(=O)O)c3)C(=O)c3ccccc32)cc1	none
Cc1ccc(Cn2c(C3CCCN3c3nc(-c4ccc(F)cc4)cs3)nc3cc(Cl)c(Cl)cc32)cc1 (stereo unspecified)	none
Oc1ccc(Nc2nc(N3CCCC3)c3ccccc3n2)cc1	TRPC4 block -6, TRPC6 inhibitor -11 | TRPC4 spec 2 56% | TRPC4 spec -19% | HEK293 MPD ctr 2-1 32% | HEK293 MPD ctr-1 -262% | TRPC6 block conf 71% | TRPC6 act confirm inactive
CCCCCCN1C=CC=C/C1=C/C=C(C#N)C#N	TRPC6 activator 25.8 | HEK293 MPD ctr-2 370.5% | HEK293 MPD ctr 2-2 inactive | TRPC4/MOR mod 101.5% | TRPC4/MOR inh 2 inactive | TRPC6 block conf inactive | TRPC6 act confirm 117.5%
CCCCSCCCNC(=O)c1ccc2c(c1)N(CC)C(=O)c1ccccc1S2=O (stereo unspecified)	none
N#Cc1ccccc1NC(=O)CNc1ccccc1N1CCCCC1	none
CSc1nc(C(=O)N2CCCC(C(=O)c3ccc(Cl)cc3)C2)cs1 (stereo unspecified)	TRPC6 inhibitor -5.89 | HEK293 MPD ctr-2 138.0% | HEK293 MPD ctr 2-2 inactive | TRPC4/MOR mod 33.0% | TRPC4/MOR inh 2 inactive | TRPC6 block conf inactive
CN(C)c1cc[n+](CC(=O)c2ccc(-c3ccccc3)cc2)cc1	TRPC6 inhibitor -7.7 | TRPC4 spec 2 inactive | TRPC4 spec -0.5% | HEK293 MPD ctr 2-1 47% | HEK293 MPD ctr-1 3.3% | TRPC6 block conf inactive
CCN1C(=O)[C@H]2[C@@H](c3ccc(-c4ccc(OC)cc4)c(OC)c3)N3CCCC[C@@]3(C(=O)OC)[C@H]2C1=O	none
CNC(=S)N/N=C(\C)c1ccccc1	none
O=c1[nH]ncc(NCCc2ccccc2)c1Cl	none
CCOc1ccc2[nH]cc(-c3csc(N)n3)c2c1	none
